Active and inactive are the calls of the source.
What was measured:
Homo sapiens [1] = species on record: Homo sapiens; assay: Induction of cell death in multidrug resistant human A549RT-eto cells incubated for 72 hrs by MTT assay; assay type: functional
Summary of the method: (§1)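 Parental A549 and etoposide-resistant A549RT-eto cells exposed 72 h to two-fold serial dilutions, 25 to 1.56 µg/ml; viability by MTT; IC50 derived from dose-response; mean of triplicates with standard deviation.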

[2] = Cytotoxicity in multidrug resistant human A549RT-eto cells incubated for 72 hrs by MTT assay; assay type: functional, cell-based; summary of the method: as §1
A549 = assay: Cytotoxicity in human A549 cells incubated for 72 hrs by MTT assay; assay type: functional, cell-based; conditions: A549, 72 h; summary of the method: as §1
Homo sapiens [3] = species on record: Homo sapiens; assay: Cytotoxicity in multidrug resistant human A549RT-eto cells assessed as reduction in cell survival at; assay type: functional, cell-based
Homo sapiens [4] = species on record: Homo sapiens; assay: Cytotoxicity in multidrug resistant human A549RT-eto cells assessed as reduction in cell survival at 20 ug/ml incubated for 12 hrs by MTT assay; assay type: functional, cell-based
Summary of the method: (§2)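 A549RT-eto cells held at fixed 20 µg/ml and sampled at several exposure times (0, 6, 12, 24 h); survival scored.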

Homo sapiens [5] = species on record: Homo sapiens; assay: Cytotoxicity in multidrug resistant human A549RT-eto cells assessed as reduction in cell survival at 20 ug/ml incubated for 24 hrs by MTT assay; assay type: functional, cell-based; summary of the method: as §2
Homo sapiens [6] = species on record: Homo sapiens; assay: Induction of apoptosis in multidrug resistant human A549RT-eto cells assessed as reduction in pro-caspse-8 protein expression at 10 to 20 ug/ml incubated for 12 hrs by Western blot method; assay type: functional
Summary of the method: (§3)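 A549RT-eto cells treated at 10 and 20 µg/ml, lysed at 12 h; lysates resolved on 12% SDS-PAGE; immunoblot for pro-caspase 8 and PARP cleavage.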

Homo sapiens [7] = species on record: Homo sapiens; assay: Induction of apoptosis in multidrug resistant human A549RT-eto cells assessed as increase in PARP cleavage at 10 to 20 ug/ml incubated for 12 hrs by Western blot method; assay type: functional; summary of the method: as §3
Homo sapiens [8] = species on record: Homo sapiens; assay: Induction of apoptosis in multidrug resistant human A549RT-eto cells assessed as reduction in pro-caspse-9 protein expression at 10 to 20 ug/ml incubated for 12 hrs by Western blot method; assay type: functional
Homo sapiens [9] = species on record: Homo sapiens; assay: Induction of autophagy in multidrug resistant human A549RT-eto cells assessed as increase in GFP-LC3-II puncta at 7.5 to 20 ug/ml incubated for 24 hrs by fluorescence microscopy; assay type: functional
Homo sapiens [10] = species on record: Homo sapiens; assay: Induction of autophagy in multidrug resistant human A549RT-eto cells assessed as increase in beclin-1 protein level at 20 ug/ml incubated for 24 hrs by immunoblot; assay type: functional
Homo sapiens [11] = species on record: Homo sapiens; assay: Induction of autophagy in multidrug resistant human A549RT-eto cells assessed as increase in LC3-I to LC3-II conversion at 20 ug/ml incubated for 24 hrs by immunoblot; assay type: functional
Homo sapiens [12] = species on record: Homo sapiens; assay: Induction of autophagy in multidrug resistant human A549RT-eto cells assessed as increase in LC3-I to LC3-II conversion at 20 ug/ml incubated for 24 hrs in presence of beclin-1 siRNA by immunoblot; assay type: functional
Summary of the method: (§4)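 A549RT-eto cells transfected with control or beclin-1 siRNA (100 nM), then given 0 or 20 µg/ml for 24 h; viability by light microscopy and MTT as percent relative viability, mean of three experiments; lysates on 12% SDS-PAGE immunoblotted for PARP cleavage, beclin-1 and LC3.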

Homo sapiens [13] = species on record: Homo sapiens; assay: Induction of cell death in multidrug resistant human A549RT-eto cells at 20 ug/ml incubated for 24 hrs in presence of beclin-1 siRNA by MTT assay; assay type: functional; summary of the method: as §4
Homo sapiens [14] = species on record: Homo sapiens; assay: Induction of apoptosis in multidrug resistant human A549RT-eto cells assessed as increase in PARP cleavage at 20 ug/ml incubated for 24 hrs in presence of beclin-1 siRNA by Western blot method; assay type: functional; summary of the method: as §4
Homo sapiens [15] = species on record: Homo sapiens; assay: Induction of cell death in multidrug resistant human A549RT-eto cells at 20 ug/ml incubated for 24 hrs in presence of beclin-1 siRNA by light microscopy; assay type: functional; summary of the method: as §4
[16] = Induction of cell death in multidrug resistant human A549RT-eto cells assessed as cell survival at 20 ug/ml incubated for 24 hrs in presence of pan-caspase inhibitor Z-VAD by MTT assay (reference value: 30%); assay type: functional; conditions: read-out: Survival
Summary of the method: (§5)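 Etoposide-resistant A549RT-eto cells exposed for 24 h to XanX 20 µg/ml, pan-caspase inhibitor Z-VAD 20 µM, or both combined. Morphology inspected by light microscope. Viability read by MTT assay as percentage relative to control. Values are the mean of at least three experiments.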

[17] = Induction of cell death in multidrug resistant human A549RT-eto cells assessed as cell survival at 20 ug/ml incubated for 24 hrs in presence of pan-caspase inhibitor Z-VAD by light microscopy (reference value: 30%); assay type: functional; conditions: read-out: Survival; summary of the method: as §5
[18] = Induction of cell death in multidrug resistant human A549RT-eto cells assessed as cell survival at 20 ug/ml incubated for 24 hrs in absence of pan-caspase inhibitor Z-VAD by MTT assay; assay type: functional; conditions: read-out: Survival; summary of the method: as §5
[19] = Induction of cell death in multidrug resistant human A549RT-eto cells assessed as cell survival at 20 ug/ml incubated for 24 hrs in absence of pan-caspase inhibitor Z-VAD by light microscopy; assay type: functional; conditions: read-out: Survival; summary of the method: as §5
Homo sapiens [20] = species on record: Homo sapiens; assay: Induction of apoptosis in multidrug resistant human A549RT-eto cells assessed as increase in PARP cleavage at 20 ug/ml incubated for 24 hrs in presence of pan-caspase inhibitor Z-VAD by Western blot method; assay type: functional
Summary of the method: (§6)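 A549RT-eto cells given 20 µg/ml alone, Z-VAD (20 µM) alone, or both for 24 h; MTT viability, mean of at least three experiments; lysates on 12% SDS-PAGE immunoblotted for cleaved PARP, beclin-1, LC3B and Atg5.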

Homo sapiens [21] = species on record: Homo sapiens; assay: Induction of autophagy in multidrug resistant human A549RT-eto cells assessed as increase in LC3-I to LC3-II conversion at 20 ug/ml incubated for 24 hrs in presence of pan-caspase inhibitor Z-VAD by immunoblot; assay type: functional; summary of the method: as §6
Homo sapiens [22] = species on record: Homo sapiens; assay: Induction of autophagy in multidrug resistant human A549RT-eto cells assessed as increase in beclin-1 protein level at 20 ug/ml incubated for 24 hrs in presence of pan-caspase inhibitor Z-VAD by immunoblot; assay type: functional; summary of the method: as §6
Homo sapiens [23] = species on record: Homo sapiens; assay: Reduction in HDAC4 protein expression in multidrug resistant human A549RT-eto cells at 20 ug/ml incubated for 24 hrs by immunoblot; assay type: functional
Summary of the method: (§7)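 A549 and A549RT-eto cells treated with 20 µg/ml for 24 h; lysates resolved on 8% SDS-PAGE; immunoblot for HDAC4, P-gp and PARP cleavage.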

Homo sapiens [24] = species on record: Homo sapiens; assay: Reduction in P-gp protein expression in multidrug resistant human A549RT-eto cells at 20 ug/ml incubated for 24 hrs by immunoblot; assay type: functional; summary of the method: as §7
[25] = Induction of cell death in multidrug resistant human A549RT-eto cells at 20 ug/ml incubated for 24 hrs by MTT assay; assay type: functional
[26] = Induction of cell death in multidrug resistant human A549RT-eto cells at 20 ug/ml incubated for 24 hrs in presence of HDAC4 siRNA by MTT assay; assay type: functional
Summary of the method: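 A549RT-eto cells transfected with control or HDAC4 siRNA (100 nM), then exposed to XanX 20 µg/ml for 24 h. Morphology checked by light microscope. Viability by MTT assay as percentage relative viability, mean of three experiments.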

Homo sapiens [27] = species on record: Homo sapiens; assay: Induction of apoptosis in multidrug resistant human A549RT-eto cells assessed as increase in PARP cleavage at 20 ug/ml incubated for 24 hrs in presence of HDAC4 siRNA by Western blot method; assay type: functional
Homo sapiens [28] = species on record: Homo sapiens; assay: Induction of autophagy in multidrug resistant human A549RT-eto cells assessed as increase in LC3-I to LC3-II conversion at 20 ug/ml incubated for 24 hrs in presence of HDAC4 siRNA by immunoblot; assay type: functional
Summary of the method: (§8)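 A549RT-eto cells transfected with control or HDAC4 siRNA (100 nM), then 20 µg/ml for 24 h; MTT viability, mean of three experiments; lysates on 12% SDS-PAGE immunoblotted for HDAC4, beclin-1 and LC3-I cleavage.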

Homo sapiens [29] = species on record: Homo sapiens; assay: Induction of autophagy in multidrug resistant human A549RT-eto cells assessed as increase in beclin-1 protein level at 20 ug/ml incubated for 24 hrs in presence of HDAC4 siRNA by immunoblot; assay type: functional; summary of the method: as §8
Homo sapiens [30] = species on record: Homo sapiens; assay: Induction of cell death in multidrug resistant human A549RT-eto cells incubated for 72 hrs by light microscopy; assay type: functional
Summary of the method: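 A549RT-eto cells given 0, 1.56, 3.13, 6.25, 12.5 or 25 µg/ml for 72 h; morphology and viability judged under light microscope.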

Homo sapiens [31] = species on record: Homo sapiens; assay: Induction of autophagy in multidrug resistant human A549RT-eto cells assessed as increase in vacuoles formation at 7.5 to 20 ug/ml by light microscopy
Homo sapiens [32] = species on record: Homo sapiens; assay: Induction of autophagy in multidrug resistant human A549RT-eto cells assessed as reduction in mTOR phosphorylation at 7.5 to 20 ug/ml incubated for 12 hrs by immunoblot
Homo sapiens [33] = species on record: Homo sapiens; assay: Induction of autophagy in multidrug resistant human A549RT-eto cells assessed as increase in beclin-1 protein level at 7.5 to 20 ug/ml incubated for 12 hrs by immunoblot
Homo sapiens [34] = species on record: Homo sapiens; assay: Induction of autophagy in multidrug resistant human A549RT-eto cells assessed as increase in LC3-I to LC3-II conversion at 7.5 to 20 ug/ml incubated for 12 hrs by immunoblot

CC(C)=CCc1c2c(c3oc4c(O)c(O)ccc4c(=O)c3c1O)C(C)(C)C(C)O2 (stereo not given)
85%: viability at 20 µg/mL [16] | viability at 20 µg/mL [17]
inactive: Activity (Homo sapiens [3]) | Activity (Homo sapiens [4]) | Activity (Homo sapiens [12]) | Activity (Homo sapiens [13]) | Activity (Homo sapiens [15]) | Activity (Homo sapiens [20])
active: Activity (Homo sapiens [1]) Dose-dependent effect | Activity (Homo sapiens [5]) | Activity (Homo sapiens [6]) | Activity (Homo sapiens [7]) | Activity (Homo sapiens [8]) | Activity (Homo sapiens [9]) | Activity (Homo sapiens [10]) | Activity (Homo sapiens [11]) | Activity (Homo sapiens [14]) | Activity (Homo sapiens [21]) | Activity (Homo sapiens [22]) | Activity (Homo sapiens [23]) | Activity (Homo sapiens [24]) | Activity (Homo sapiens [27]) | Activity (Homo sapiens [28]) | Activity (Homo sapiens [29]) | Activity (Homo sapiens [30]) Dose-dependent effect | Activity (Homo sapiens [31]) | Activity (Homo sapiens [32]) | Activity (Homo sapiens [33]) | Activity (Homo sapiens [34])
60%: Activity [25]
30%: viability at 20 µg/mL [18] | viability at 20 µg/mL [19]
2.56 mg/L: IC50 (A549)
4.65 mg/L: IC50 [2]
80%: Activity [26]
